Reference: ChEMBL document CHEMBL1125042, “Hypolipidemic activity of rifamycin derivatives” (J Med Chem, 1990)
≈ marks a conversion by molar mass, not a printed value.

Legend:
Staphylococcus aureus = test: Antibacterial activity against Staphylococcus aureus 10B; format: functional
In short: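 Agar dilution on DST agar with 2-fold drug dilutions. Inoculum of 10⁴ viable S. aureus 10B was taken from liquid-nitrogen stock, thawed 30 min and not subcultured. It was applied by multipoint replicator and incubated overnight at 37 °C. MIC is the lowest concentration inhibiting growth relative to control cultures.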

Rattus norvegicus [1] = test: Hypolipidemic activity was determined in male rats, and high-density lipoprotein level was determined at 10 mg/kg; format: functional
In short: (§1)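 Male Wistar rats (200–230 g), eight per group, were dosed orally in PEG 400 at 8 a.m. for 4 days, plus a second dose at 4 p.m. on day 4. Rats were fasted 16 h and killed 16 h after the last dose. Sera from pairs of rats were pooled. LDL (up to 1.040 g/cm³) was separated by ultracentrifugation and the HDL infranatant taken. Cholesterol was measured enzymatically. Results are % versus vehicle control, mean ± SEM of four pools, Student's t test.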

[2] = Inhibitory activity against RNA polymerase was determined; design: species or system Escherichia coli
In short: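 E. coli DNA-dependent RNA polymerase inhibition measured in vitro on ether-extracted, permeabilized E. coli cells.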

Rattus norvegicus [3] = test: Tested for hypolipidemic activity in male rats, cholesterol was determined in serum at 10 mg/kg; format: functional
In short: (§2)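 Groups of eight male Wistar rats (200–230 g) dosed orally in PEG 400, either daily for 7 days (killed 24 h after the last dose) or for 4 days with a second dose on day 4 (killed 16 h later). Fasted 16 h. Paired sera pooled, lipoproteins separated by ultracentrifugation (1.006 and 1.040 g/cm³), HDL taken as the infranatant. Cholesterol measured enzymatically; % vs vehicle, mean ± SEM of four pools.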

Rattus norvegicus [4] = test: Hypolipidemic activity was determined in male rats, and low-density lipoprotein level was determined at 10 mg/kg; format: functional; in short: as §1
Rattus norvegicus [5] = test: Hypolipidemic activity was determined in male rats, and high-density lipoprotein level was determined at 20 mg/kg; format: functional; in short: as §1
Rattus norvegicus [6] = test: Hypolipidemic activity was determined in male rats, and low-density lipoprotein level was determined at 20 mg/kg; format: functional; in short: as §1
Rattus norvegicus [7] = test: Tested for hypolipidemic activity in male rats, cholesterol was determined in serum at 20 mg/kg; format: functional; in short: as §2

SMILES	MIC (Staphylococcus aureus)	Activity (Rattus norvegicus [1])	IC50 [2]	Activity (Rattus norvegicus [3])	Activity (Rattus norvegicus [4])	Activity (Rattus norvegicus [5])	Activity (Rattus norvegicus [6])	Activity (Rattus norvegicus [7])
COC1CCOC2(C)Oc3c(C)c(O)c4c(O)c(c(N5CCN(Cc6c(C)cc(C)cc6C)CC5)c(O)c4c3C2=O)NC(=O)C(C)CCCC(C)C(O)C(C)C(O)C(C)C(OC(C)=O)C1C (centres undefined)	2 µg/mL (≈ 2.17 µM)	-27%	8 µg/mL (≈ 8.69 µM)	-30%	-32%			
CCCCCCCCCCCCN1CCN(c2c3c(O)c4c(O)c(C)c5c(c4c2O)C(=O)C(C)(O/C=C/C(OC)C(C)C(OC(C)=O)C(C)C(O)C(C)C(O)C(C)/C=C/C=C(/C)C(=O)N3)O5)CC1 (centres undefined)	0.15 µg/mL (≈ 0.158 µM)					-53%	-68%	-56%
CC(=O)OC1C(C)C2/C=C/OC3(C)Oc4c(C)c(O)c5c(O)c(c(N6CCN(Cc7c(C)cc(C)cc7C)CC6)c(O)c5c4C3=O)NC(=O)/C(C)=C\C=C\C(C)C(O)C(C)C(O2)C1C (centres undefined)	> 128 µg/mL	-4%	> 100 µg/mL	0%	-9%			
